This note sets out measurements from ChEMBL document CHEMBL3992517 (J Med Chem, 2017).

Calls of active or inactive are those of the source. The rule behind the calls is not given here.

Data set [1] concerns K562. Kind of data set: Antiproliferative activity against human K562 cells after 48 hrs by Alamar blue dye based neubauer hemocytometer method. As to conditions: K562, 48 h. In kind it is functional, cell-based. A digest of the protocol:
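K562 human chronic myelogenous leukemia cells, mycoplasma-negative, grown at 37 °C in 5% CO2 in RPMI 1640 with 10% FBS, penicillin/streptomycin and L-glutamine. Cells were exposed to compound for 48 h and then counted on a Neubauer hemocytometer. IC50 is the concentration giving 50% growth inhibition, taken as the mean of at least three independent determinations (SD < 10%).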
In general terms: Resazurin is reduced to fluorescent resorufin, in cell work by metabolically active cells.

A further data set relates to MG-63. Kind of data set: Antiproliferative activity against human MG63 cells after 72 hrs by SRB assay. In kind it is functional. As to conditions: MG-63, 72 h. A digest of the protocol:
(§1)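 Cell panel screen (93 tumour lines listed in text; 94 in the table), run to the DTP NCI sulforhodamine B protocol. Concentrations from 0.0001 to 10 µM. GI50 is the molar concentration giving 50% growth inhibition relative to the initial seeding number, taken from log-transformed data. zScore is reported per cell line.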
A general note: The SRB assay estimates cell density from bound dye.

The subject of the next data set is JAR. Kind of data set: Antiproliferative activity against human JAR cells after 72 hrs by SRB assay. In kind it is functional. The gist of the method: as §1
A further data set concerns RD. The data set can be described thus: Antiproliferative activity against human RD cells after 72 hrs by SRB assay. Format: functional. The gist of the method:
as §1

The test system of a further data set is HT-29. Kind of data set: Antiproliferative activity against human HT-29 cells after 72 hrs by SRB assay. Format: functional. The conditions noted are these: HT-29, 72 h. The gist of the method:
as §1

The subject of a further data set is IMR-90. The data set can be described thus: Antiproliferative activity against human IMR90 cells after 72 hrs by SRB assay. In kind it is functional. As to conditions: IMR-90, 72 h. The gist of the method: as §1
In a further data set the test system is SK-N-AS. Kind of data set: Antiproliferative activity against human SK-N-AS cells after 72 hrs by SRB assay. In kind it is functional. A digest of the protocol:
as §1

Data set [2] deals with K562. Kind of data set: Cell cycle arrest in human K562 cells assessed as accumulation at G2/M phase up to 30 nM after 24 hrs by propidium iodide staining-based flow cytometry.
The subject of another data set is SK-LMS-1. Kind of data set: Antiproliferative activity against human SKLMS1 cells after 72 hrs by SRB assay. In kind it is functional. The conditions noted are these: SK-LMS-1, 72 h. The gist of the method: as §1
For another data set, the system named is COLO-678. The data set can be described thus: Antiproliferative activity against human COLO-678 cells after 72 hrs by SRB assay. In kind it is functional. The conditions noted are these: COLO-678, 72 h. The gist of the method:
as §1

The subject of another data set is SK-BR-3. The data set can be described thus: Antiproliferative activity against human SK-BR-3 cells after 72 hrs by SRB assay. In kind it is functional. As to conditions: SK-BR-3, 72 h. The gist of the method:
as §1

The subject of a further data set is Panc1005. Kind of data set: Antiproliferative activity against human Panc 10.05 cells after 72 hrs by SRB assay. In kind it is functional. As to conditions: Panc1005, 72 h. The gist of the method: as §1
The next data set concerns PBMC. Kind of data set: Cytotoxicity against human PBMC after 72 hrs by SRB assay. In kind it is cell-based. A digest of the protocol:
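Resting, non-proliferating peripheral blood mononuclear cells were included in the panel and quantified by sulforhodamine B staining.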

Data set [3] in a line: Antiproliferative activity against human CLS439 cells after 72 hrs by SRB assay. As to conditions: CLS439, 72 h. Format: functional. A digest of the protocol:
as §1

For a further data set, the system named is NCI-H292. The data set can be described thus: Antiproliferative activity against human NCI-H292 cells after 72 hrs by SRB assay. Format: functional. As to conditions: NCI-H292, 72 h. A digest of the protocol:
as §1

The subject of another data set is JIMT-1. The data set can be described thus: Antiproliferative activity against human JIMT1 cells after 72 hrs by SRB assay. In kind it is functional. As to conditions: JIMT-1, 72 h. The gist of the method: as §1
A further data set has as its system PANC-1. The data set can be described thus: Antiproliferative activity against human PANC1 cells after 72 hrs by SRB assay. Format: functional. As to conditions: PANC-1, 72 h. A digest of the protocol:
as §1

A short description of data set [4]: (§2) Inhibition of porcine tubulin polymerization after 45 mins by turbidometric method. Set-up: species or system Sus scrofa.
For another data set, the species on record is Sus scrofa. The description is as §2.
Another data set concerns Caco-2. The data set can be described thus: Antiproliferative activity against human Caco2 cells after 72 hrs by SRB assay. In kind it is functional. The conditions noted are these: Caco-2, 72 h. A digest of the protocol: as §1
Another data set concerns NCI-H82. Kind of data set: Antiproliferative activity against human NCI-H82 cells after 72 hrs by SRB assay. In kind it is functional. As to conditions: NCI-H82, 72 h. A digest of the protocol:
as §1

Data set [5] has as its target Tubulin beta-5 chain (Homo sapiens) (UniProt P07437). Kind of data set: Competitive binding affinity to beta-tubulin in human K562 cells assessed as disappearance of EBI-protein adducts at 20 to 40 uM preincubated for 2 hrs followed by EBI addition measured after 1.5 hrs by Western blot analysis. In kind it is cell-based.

Chain of Tubulin beta-5 chain (Homo sapiens) (P07437 whole entry): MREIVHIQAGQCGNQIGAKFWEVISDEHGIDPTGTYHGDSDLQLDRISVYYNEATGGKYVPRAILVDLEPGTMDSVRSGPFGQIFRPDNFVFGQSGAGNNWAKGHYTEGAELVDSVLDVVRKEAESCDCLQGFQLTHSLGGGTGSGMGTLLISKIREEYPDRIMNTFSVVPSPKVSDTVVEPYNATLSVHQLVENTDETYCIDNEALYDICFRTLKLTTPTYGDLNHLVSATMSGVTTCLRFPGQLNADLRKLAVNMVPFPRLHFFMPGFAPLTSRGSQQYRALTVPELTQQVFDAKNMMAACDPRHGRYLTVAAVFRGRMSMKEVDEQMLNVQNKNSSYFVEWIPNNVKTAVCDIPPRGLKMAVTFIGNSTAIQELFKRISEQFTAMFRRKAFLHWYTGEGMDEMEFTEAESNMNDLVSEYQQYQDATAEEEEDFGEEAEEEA

Consider `COc1cccc(N2CCN(C(=O)N3c4ccccc4Oc4cc(C#N)ccc43)CC2)c1`, for which the IC50 in the data set on K562 [1] was determined as 7 nM; in [4] it was 360 nM. Besides, the GI50 stood at 1.5 nM with MG-63; 1.7 nM with JAR; 1.7 nM in the data set on RD; 6.4 nM in the data set on HT-29; 1.6 nM in the data set with IMR-90; 1.4 nM in the data set on SK-N-AS. The GI50 in the data set on SK-LMS-1 was determined as 5.9 nM; with COLO-678, 7.5 nM; in the data set with SK-BR-3, 1.5 nM; in the data set on Panc1005 it was 1.7 nM; in data set [3], 7.8 nM; with NCI-H292, 6.7 nM. The GI50 in the data set on JIMT-1 is 5.9 nM; with PANC-1 it was 6.5 nM; in the data set with Caco-2, 7.9 nM; in the data set on NCI-H82, 1.6 nM. Moreover, the outcome with K562 [2] was Active. Also, in the data set with PBMC, the Activity entry is reported as “Non-Toxic”. Moreover, the inhibition result in the data set filed under Sus scrofa was “Dose-dependent effect”.
`COc1cccc(N2CCN(CC(=O)N3c4ccccc4Oc4ccccc43)CC2)c1`: the IC50 in the data set with K562 [1] was 5000 nM; in data set [4] it was greater than 10000 nM.
Molecule `COc1ccc(N2CCN(C(=O)N3c4ccccc4Sc4ccccc43)CC2)cc1` yielded an IC50 in the data set with K562 [1] of 3700 nM.
In the case of `COc1ccc(N2CCN(C(=O)N3c4ccccc4Sc4ccc(Cl)cc43)CC2)cc1`, the results for the IC50 (with K562 [1]; in [4]) were 1900 nM and greater than 10000 nM, respectively.
For the molecule `N#Cc1ccc(N2CCN(C(=O)N3c4ccccc4Sc4ccccc43)CC2)cc1`, in the data set with K562 [1], half-maximal inhibition (IC50) was put at 390 nM.
For `COc1cccc(N2CCN(C(=O)N3c4ccccc4Oc4ccc(Cl)cc43)CC2)c1`, the figures for the IC50 (in the data set on K562 [1]; in data set [4]) were 30 nM and 800 nM, respectively.
Taken in the same sequence, the figures for `O=C(N1CCN(c2ccc(Cl)cc2)CC1)N1c2ccccc2Oc2ccccc21` were 630 nM and 830 nM.
The corresponding values for `COc1cccc(N2CCN(C(=O)N(c3ccccc3)c3ccccc3)CC2)c1` are 18000 nM and greater than 10000 nM.
Regarding `COc1ccccc1N1CCN(C(=O)N2c3ccccc3Oc3ccc(Cl)cc32)CC1`, the IC50 in the data set on K562 [1] was found to be 30 nM; in data set [4], 620 nM.
Consider `COc1ccccc1N1CCN(C(=O)N2c3ccccc3C=Cc3ccccc32)CC1`, for which the IC50 in the data set on K562 [1] amounted to 450 nM; in data set [4] it was 2830 nM.
`COc1ccc(CNC(=O)N2c3ccccc3Oc3ccccc32)cc1`: the half-inhibitory concentration (IC50) with K562 [1] turned out to be 19000 nM; in [4] it was 9000 nM.
On to `O=C(N1CCN(c2ccccc2)CC1)N1c2ccccc2Oc2ccccc21`, for which the IC50 in the data set on K562 [1] was 30 nM; in data set [4], 1380 nM.
The corresponding values for `COc1cccc(N2CCN(C(=O)N3c4ccccc4Sc4ccccc43)CC2)c1` are 20 nM and 550 nM.
Turning to `CC[C@]1(O)C[C@H]2CN(CCc3c([nH]c4ccccc34)[C@@](C(=O)OC)(c3cc4c(cc3OC)N(C)[C@H]3[C@@](O)(C(=O)OC)[C@H](OC(C)=O)[C@]5(CC)C=CCN6CC[C@]43[C@@H]65)C2)C1`, it took 1 nM to reach half-maximal inhibition in the data set with K562 [1] (IC50).
`COc1ccccc1N1CCN(C(=O)Nc2ccccc2Oc2ccccc2)CC1`: the IC50 (in the data set on K562 [1]; in data set [4]) was greater than 10000 nM each time.
Take `COc1ccccc1N1CCN(C(=O)N2c3ccccc3Oc3ccccc32)CC1`: the figures for the IC50 (with K562 [1]; in data set [4]) were 20 nM and 640 nM, respectively.
Taken in the same sequence, the figures for `COc1cccc(N2CCN(C(=O)N3c4cc(Cl)ccc4Oc4ccc(Cl)cc43)CC2)c1` were 180 nM and 900 nM.
Take `O=C(N1CCN(c2ccccc2)CC1)N1c2ccccc2Sc2ccccc21`: the IC50 with K562 [1] worked out at 130 nM; in data set [4] it was 810 nM.
The corresponding values for `O=C(N1CCN(c2ccc(C(F)(F)F)cc2)CC1)N1c2ccccc2Oc2ccccc21` are greater than 60000 nM and greater than 10000 nM.
`COc1ccccc1N1CCN(C(=O)N2c3ccccc3Sc3ccccc32)CC1`: the results for the IC50 (in the data set with K562 [1]; in data set [4]) were 20 nM and 600 nM, respectively. In addition, in data set [5], the result was Active.
`COc1ccccc1N1CCN(C(=O)N2c3ccccc3CCc3ccccc32)CC1`: the IC50 is 840 nM in the data set with K562 [1] and 10700 nM in data set [4].
The corresponding values for `COc1cccc(N2CCN(C(=O)N3c4ccccc4Oc4ccccc43)CC2)c1` are 20 nM and 690 nM.
The corresponding values for `COc1cccc(N2CCN(C(=O)N3c4ccccc4Sc4ccc(Cl)cc43)CC2)c1` are 30 nM and 920 nM.
Taken in the same sequence, the figures for `COc1cccc(N2CCN(C(=O)Nc3ccccc3Oc3ccccc3)CC2)c1` were greater than 10000 nM and greater than 10000 nM.
`COc1ccccc1N1CCN(CC(=O)N2c3ccccc3Oc3ccccc32)CC1`: the IC50 in the data set on K562 [1] is 9000 nM; in [4], greater than 10000 nM.
The corresponding values for `O=C(N1CCN(c2ccc([N+](=O)[O-])cc2)CC1)N1c2ccccc2Oc2ccccc21` are greater than 70000 nM and greater than 10000 nM.
On to `N#Cc1ccc(N2CCN(C(=O)N3c4ccccc4Oc4ccccc43)CC2)cc1`, for which the IC50 in the data set with K562 [1] is greater than 20000 nM; in data set [4], greater than 10000 nM.
Taken in the same sequence, the figures for `COc1ccc(N2CCN(C(=O)N3c4ccccc4Oc4ccccc43)CC2)cc1` were 3130 nM and 14300 nM.
With `COc1ccc(N2CCN(C(=O)N3c4ccccc4Oc4cc(C#N)ccc43)CC2)cc1`, the IC50 was 3700 nM in the data set on K562 [1] and 3380 nM in [4].
Taken in the same sequence, the figures for `COc1ccccc1N1CCN(C(=O)N2c3ccccc3Sc3ccc(Cl)cc32)CC1` were 90 nM and 510 nM.
The corresponding values for `COc1ccccc1N1CCN(C(=O)N2c3cc(Cl)ccc3Oc3ccc(Cl)cc32)CC1` are 130 nM and 1190 nM.
Taken in the same sequence, the figures for `COc1cccc(N2CCN(C(=O)N3c4ccccc4C=Cc4ccccc43)CC2)c1` were 940 nM and 3560 nM.
As to `COc1ccccc1N1CCN(C(=O)N2c3ccccc3Oc3cc(C#N)ccc32)CC1`, the results for the IC50 (with K562 [1]; in [4]) were 30 nM and 320 nM, respectively.
The molecule `c1ccc2c(c1)Nc1ccccc1O2` [PHENOXAZINE] displayed an IC50 in the data set on K562 [1] of 16800 nM.
With `COc1ccc(NC(=O)N2c3ccccc3Oc3ccccc32)cc1`, the IC50 in the data set on K562 [1] was greater than 80000 nM; in data set [4] it was greater than 10000 nM.
In the data set on K562 [1], `Cc1ccc(N2CCN(C(=O)N3c4ccccc4Oc4ccccc43)CC2)cc1` had an IC50 of 1390 nM.
For `COc1ccc(N2CCN(C(=O)Nc3ccccc3Oc3ccccc3)CC2)cc1`, the IC50 (with K562 [1]; in [4]) was greater than 10000 nM each time.
Consider `COc1cccc(CNC(=O)N2c3ccccc3Oc3ccccc32)c1`, for which the figures for the IC50 (in the data set with K562 [1]; in data set [4]) were 6000 nM and 8530 nM, respectively.

The term IC50 denotes the midpoint of a concentration-inhibition curve. A high value points to a need for much substance. As usually defined, the GI50 is the concentration that inhibits growth by half. A low value points to more potent growth inhibition.
